Screens deposited in PubChem by Sanford-Burnham Center for Chemical Genomics.
In the library only some 0.79% were active in any assay of this set; here they are far more common.
bIAP inhibitor – intestinal alkaline phosphatase (bovine) inhibition; purified bovine IAP, CDP-star luminescence, 30 min; inhibition, % at 20 µM; 190,000 tested, under 10 active; AID 1019;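 active = over 50% inhibition of intestinal alkaline phosphatase at 20 µM in the single-dose screen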
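Assay system – bovine IAP enzyme · Quantity – bovine IAP at 1/65,000,000 final dilution · Detection – CDP-star luminescence signal · Times – 30 min reaction at room temperature · Also added – CDP-star substrate at 30 µM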
bIAP activator – intestinal alkaline phosphatase (bovine) activation; activation factor at 20 µM; 200,000 tested, 0.17% active; purified bovine IAP, CDP-star luminescence, 30 min; hits give high values; fold of DMSO-control signal, blank-subtracted;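 active = activation factor of 2 or more at 20 µM, a signal rise over negative controls twice the positive control's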
mIAP act – mouse IAP activation; muIAP, CDP-Star luminescence, 30 min; hits give high values; 1 = vehicle-only enzyme signal, 0 = enzyme-free wells; activation factor at 10 µM; 330,000 tested, 0.24% active;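 active = activation factor of at least 2 at 20 µM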
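System: Mouse IAP enzyme | Also added: CDP-Star substrate | Dosing: Compounds dispensed in DMSO | Schedule: 30 min enzyme-substrate-compound incubation at room temperature | Technique: Chemiluminescence readout | Control set: DMSO-only wells and no-enzyme negative control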
hIAP act – increases human intestinal alkaline phosphatase activity; P09923; purified human IAP, CDP-Star luminescence, 30 min; hits give high values; 1 = vehicle-only enzyme, 0 = enzyme-free background; activation factor at 10 µM; 330,000 tested, 0.16% active; AID 2524;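 active = activation factor of the enzyme at least 2-fold when tested at 20 µM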
Target sequence (P09923 whole entry, looked up): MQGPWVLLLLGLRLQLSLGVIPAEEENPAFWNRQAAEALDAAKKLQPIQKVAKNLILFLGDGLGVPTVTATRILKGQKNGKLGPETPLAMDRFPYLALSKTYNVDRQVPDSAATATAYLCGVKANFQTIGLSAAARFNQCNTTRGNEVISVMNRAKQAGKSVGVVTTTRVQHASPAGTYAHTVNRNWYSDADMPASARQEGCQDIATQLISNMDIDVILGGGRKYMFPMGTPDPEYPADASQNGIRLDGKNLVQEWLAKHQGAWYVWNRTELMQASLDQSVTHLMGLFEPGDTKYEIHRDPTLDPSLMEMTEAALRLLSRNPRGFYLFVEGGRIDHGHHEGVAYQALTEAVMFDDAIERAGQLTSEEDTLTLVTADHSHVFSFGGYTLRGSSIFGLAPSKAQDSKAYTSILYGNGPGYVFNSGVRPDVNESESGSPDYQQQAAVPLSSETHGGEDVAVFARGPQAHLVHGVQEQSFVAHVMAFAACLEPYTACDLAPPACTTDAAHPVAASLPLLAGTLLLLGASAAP
hIAP block – human IAP inhibition | P09923 | inhibition, % at 10 µM | purified IAP, CDP-Star luminescence, 30 min | 330,000 tested, 0.12% active;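 active = inhibition reaching a set limit with compound at 10 µM in the primary screen, cut at about 35% in these data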;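 note: plate controls were DMSO wells with enzyme for no effect and no-enzyme buffer wells for full effect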
mIAP inh – blocks mouse intestinal alkaline phosphatase; purified mouse IAP, CDP-Star luminescence, 30 min; inhibition, % at 10 µM; 330,000 tested, 0.2% active; AID 2806;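 active = inhibition of at least 40% at 10 µM in the primary screen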;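 note: plate controls were DMSO with enzyme for no effect and no enzyme wells for full effect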
mIAP inh conf – mouse IAP inhibition confirmation; purified mouse IAP, CDP-Star luminescence, 30 min; AID 434971; 11,000 tested, 4.7% active; inhibition, % at 10 µM; shares compounds with mIAP inh;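 active = inhibition of at least 40% at 10 µM in either of the two replicates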;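 note: plate controls were DMSO wells with enzyme for no effect and buffer wells lacking enzyme for full effect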
An asterisk follows results filed as active; i = inactive; . = not tested or not shown.

SMILES	bIAP inhibitor	bIAP activator	mIAP act	hIAP act	hIAP block	mIAP inh	mIAP inh conf
O=C(CN1C(=O)/C(=C\c2ccco2)SC1=S)Nc1ccc(O)cc1C(=O)O	.	.	0.3	1.1	-10	70*	81*
NC(=O)c1sc2nc(-c3ccco3)ccc2c1N	6	0.9	0.56	1.1	-5	44*	52*
COc1cc(NC(=O)COc2ccc(-n3ccnc3)cc2)cc(OC)c1	-25	1.2	1.1	1.3	-28	-10	.
CCOc1ccccc1NC(=O)NCCc1c[nH]c2ccccc12	.	.	1.2	1.2	-20	-21	.
Nc1c(N2CCOCC2)cc(Cl)c2nonc12	31	0.7	0.86	0.77	23	14	.
O=C(Nc1ccccc1)Nc1ccc2c(c1)CCC2	.	.	2.2*	0.92	8	-118	-95
Oc1cccc(O)c1O	.	.	0.48	1	0	52*	58*
Cc1cc(-c2csc(NC(=O)c3ccc(=O)[nH]c3)n2)c(C)n1Cc1ccco1	.	.	0.52	0.94	6	48*	65*
COc1ccc(C(=O)OCC(=O)N2CCCCCC2)cc1S(=O)(=O)N1CCOCC1	.	.	0.99	0.93	7	1	.
C#CCOCCOCCOCCNc1nc(N2CCN(C(=O)CCCCCCCCCCNC(=O)[C@H]([C@@H](C)CC)n3cc(CCCCN=C(N)N)nn3)CC2)nc(N2CCN(C(=O)CCCCCCCCCCNC(=O)[C@H](CCCCN)n3cc(C[C@@H](C)CC)nn3)CC2)n1	.	.	4*	1.2	-20	-296	i
CC(C(=O)N(C)C1CCS(=O)(=O)C1)N1C(=O)/C(=C/c2ccco2)SC1=S (stereo unspecified)	.	.	0.6	1.1	-7	40*	50*
N#CC1=C(N)n2c(s/c(=C\c3ccco3)c2=O)=C(C#N)C1c1ccco1 (stereo unspecified)	6	0.9	0.32	0.87	13	68*	88*
C[C@@H]1CN([C@H](C)CO)C(=O)c2cc(NC(=O)Nc3cccc4ccccc34)ccc2O[C@H]1CN(C)Cc1ccc(C(F)(F)F)cc1	.	.	3.3*	1.1	-10	-231	-120
COc1cccc(NC(=O)Nc2ccc(C(C)(C)C)cc2)c1	-8	1.1	4.4*	1.5	-54	-335	-118
CCOc1ccccc1N1CCN(S(=O)(=O)c2ccc3c4c(cccc24)C(=O)N3)CC1	6	0.9	0.41	1.1	-10	59*	56*
Cc1cccc(N2CSC3=C(C#N)C(c4ccc(C)o4)CC(=O)N3C2)c1 (stereo unspecified)	-1	1	0.42	1.1	-5	58*	63*
N#Cc1c(SCC(=O)Nc2nc3ccccc3s2)sc2c(O)cc(=O)[nH]c12	.	.	0.39	1.2	-18	61*	73*
C#CCOCCOCCOCCNc1nc(N2CCN(C(=O)CCCCCCCCCCNC(=O)[C@H](CO)n3cc(CCCSC)nn3)CC2)nc(N2CCN(C(=O)CCCCCCCCCCNC(=O)[C@H](CO)n3cc(CCCSC)nn3)CC2)n1	.	.	1.6	1.2	-19	-57	.
O=[N+]([O-])c1ccc(Cl)c2c1C1C=CCC1C(c1ccccn1)N2 (stereo unspecified)	18	0.8	0.81	0.97	3	19	.
CN(C)c1ccc(N=Cc2ccco2)cc1	21	0.8	0.86	0.9	10	14	.
Cn1cccc1C(=O)OCc1cc(Cl)cc2c1OCOC2	-1	1	0.94	1.1	-7	6	24*
O=C(CN1C(=O)/C(=C/c2ccco2)SC1=S)Nc1ccc(C(=O)O)c(O)c1	.	.	0.33	0.84	16	67*	86*
COc1ccc(NC(=O)Nc2ccc3c(c2)C(=O)N([C@H](C)CO)C[C@H](C)[C@@H](CN(C)S(=O)(=O)c2ccc(F)cc2)O3)cc1	.	.	2.9*	0.96	4	-185	-101
O=C(CSc1ncn[nH]1)CSc1ncn[nH]1	-33	1.3	0.54	1.4	-35	46*	48*
N#Cc1c(SCC(=O)Nc2ccc(C(F)(F)F)cc2)sc2c(O)cc(=O)[nH]c12	.	.	0.68	0.95	5	32	.
SMILES	bIAP inhibitor	bIAP activator	mIAP act	hIAP act	hIAP block	mIAP inh	mIAP inh conf
COc1cc2c(c(OC)c1OC)C(c1ccccc1C)CC(=O)O2 (stereo unspecified)	.	.	1.1	.	.	-8	.
COc1ccccc1NC(=S)NCc1ccc(Cl)cc1	.	.	1.1	0.85	15	-14	.
O=C(CN1C(=O)/C(=C/c2ccco2)SC1=S)NC1CCS(=O)(=O)C1 (stereo unspecified)	.	.	0.42	1.2	-16	58*	79*
CC1OC(Oc2c(-c3cc(O)c(O)c(O)c3)oc3cc(O)cc(O)c3c2=O)C(O)C(O)C1O (stereo unspecified)	.	.	0.86	1.1	-11	14	.
Cc1cnc(C(=O)N2CCN(S(=O)(=O)c3cccc(Br)c3)CC2)cn1	.	.	0.99	0.92	8	1	.
COc1ccc(S(=O)(=O)NCc2ccc(C(=O)NCCCN3CC(C)CC(C)C3)cc2)cc1 (stereo unspecified)	.	.	1.1	1.1	-7	-10	.
O=C(N/N=C/c1cc(Cl)cc([N+](=O)[O-])c1O)c1ccc2c(c1)OCO2	.	.	0.4	0.8	20	60*	68*
Cn1nc(OC(=O)Nc2cccc(Cl)c2)cc1C(F)(F)F	7	0.9	3.4*	0.94	6	-241	-151
O=C(NN1C(=O)/C(=C\c2ccc(O)c([N+](=O)[O-])c2)SC1=S)c1ccccc1Cl	.	.	0.56	0.82	18	44*	49*
Oc1ccc(-c2csc(Nc3ccccn3)n2)cc1O	.	.	0.38	1	-1	62*	77*
CCC(C(=O)Nc1cccc(C(=O)O)c1C)c1ccccc1 (stereo unspecified)	-3	1	0.96	1	-1	4	.
CCOC(=O)c1ccc(-c2cc(C)no2)[nH]1	1	1	1.1	1.1	-13	-11	.
NS(=O)(=O)c1cccc(NC(=O)CSc2nnc(-c3ccncc3)n2C2CC2)c1	.	.	0.5	0.95	5	50*	58*
O=C(CCNS(=O)(=O)c1ccc2[nH]c(=O)oc2c1)Nc1ccccc1	.	.	0.59	0.98	2	41*	54*
COc1cc(-c2nnc(SCC(=O)/C(C#N)=C(\C)N)o2)cc(OC)c1OC	-2	1	1	1.2	-15	0	.
NC1=NC2(CCCCC2)N=C(Nc2ccc(F)cc2F)N1	-26	1.3	0.99	0.88	12	1	.
Cc1c(Br)c([N+](=O)[O-])nn1CC(=O)Nc1ccc(C(C)C)cc1	-3	1	0.92	0.96	4	8	.
Cc1ccc(C)c(CN2CCC(CNC(=O)Nc3ccc(C)c(C)c3)CC2)c1	.	.	3.9*	1.3	-27	-291	-121
Cc1nc(SCC(=O)Nc2ccc(OCc3ccccc3)cc2)n[nH]1	-3	1	0.93	1.4	-39	7	.
COc1cc(/C=C/C(=O)/C=C(O)/C=C/c2ccc(O)c(OC)c2)ccc1O	.	.	0.39	.	.	61*	53*
NN1C(=O)/C(=C\c2ccco2)SC1=S	.	.	0.22	0.85	15	78*	86*
